Data: paper PMC6030701 (EMBO Reports, 2018)
Blank lines part the entries; values can stand above or below the molecule they belong to.

Tests used:
[1] = system: RD/LD mutant MSP domain of MOSPD2; assay: Liposome aggregation; assay type: biochemical; details: DLS, 25°C, FFAT peptide 380 nM, RD/LD mutant MSP 760 nM
MSP domain of MOSPD2 = target: T1, MSP domain of MOSPD2 (Homo sapiens, UniProt Q8NHP6); assay: Liposome aggregation; assay type: biochemical; details: DLS, 25°C
T1 sequence (Q8NHP6 282-490): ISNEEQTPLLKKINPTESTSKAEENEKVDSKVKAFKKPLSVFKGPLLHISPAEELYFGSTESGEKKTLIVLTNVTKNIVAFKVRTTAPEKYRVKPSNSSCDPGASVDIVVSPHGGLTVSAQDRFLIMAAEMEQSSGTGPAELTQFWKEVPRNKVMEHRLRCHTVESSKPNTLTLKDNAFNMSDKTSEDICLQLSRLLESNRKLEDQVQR

SEC = target: the molecule itself; assay: SEC
STARD3 = assay: MSP domain pull-down, STARD3; assay type: binding; details: 6His MSP on NTA-Ni2+ resin, HeLa/STARD3 protein extract, Western blot
In short: (§1)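 6His-tagged MSP domain (residues 282–490), from E. coli BL21 DE3 (1 mM IPTG, 20°C, 16 h), purified on Ni-NTA and by gel filtration. HeLa stable-line extract in PDB2 incubated 2.5 h, 4°C. Laemmli elution; blotted for STARD3, His, actin.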

STARD3 FA/YA = assay: MSP domain pull-down, STARD3 FA/YA mutant; assay type: binding; details: 6His MSP on NTA-Ni2+ resin, HeLa/STARD3 FA/YA protein extract, Western blot
In short: as §1

- size of liposome aggregates at end of kinetics (MSP domain of MOSPD2; FFAT peptide 380 nM, MSP MOSPD2 WT 760 nM): 479 ± 87 nm
- size of free liposomes (MSP domain of MOSPD2; size distribution analysis): 97 ± 15 nm
Molecule: WCSGKGDMSDEDDENEFFDAPEIITMPENLGH [FFAT‐containing peptide]
- liposome aggregation [1]: no aggregation was observed

B1: MSP domain and coiled‐coil of VAP‐A [8–212], wild type (domain or fragment, human, UniProt Q9P0L0 8-212, looked up)
chain: MAKHEQILVLDPPTDLKFKGPFTDVVTTNLKLRNPSDRKVCFKVKTTAPRRYCVRPNSGIIDPGSTVTVSVMLQPFDYDPNEKSKHKFMVQTIFAPPNTSDMEAVWKEAKPDELMDSKLRCVFEMPNENDKLNDMEPSKAVPLNASKQDGPMPKPHSVSLNDTETRKLMEECKRLQGEMMKLSEENRHLRDEGLRLRKVAHSDKP
- stoichiometry N (SEC): 2

B2: wild‐type MSP domain of MOSPD2: recombinant MSP domain of MOSPD2 [282–490], expressed in E. coli (protein)
chain: ISNEEQTPLLKKINPTESTSKAEENEKVDSKVKAFKKPLSVFKGPLLHISPAEELYFGSTESGEKKTLIVLTNVTKNIVAFKVRTTAPEKYRVKPSNSSCDPGASVDIVVSPHGGLTVSAQDRFLIMAAEMEQSSGTGPAELTQFWKEVPRNKVMEHRLRCHTVESSKPNTLTLKDNAFNMSDKTSEDICLQLSRLLESNRKLEDQVQR
modifications: left off: 6His, C-terminal, kept
- interaction with STARD3 (STARD3): interacted specifically with STARD3
- interaction with STARD3 FA/YA (STARD3 FA/YA): not with the STARD3 FA/YA mutant
